Reference: BindingDB's records for doi:10.1016/j.bmcl.2012.10.080 (University of California, 2012)

Target: T1, Phospholipase A2, membrane associated (Homo sapiens, UniProt P14555)
T1 sequence (P14555 whole entry): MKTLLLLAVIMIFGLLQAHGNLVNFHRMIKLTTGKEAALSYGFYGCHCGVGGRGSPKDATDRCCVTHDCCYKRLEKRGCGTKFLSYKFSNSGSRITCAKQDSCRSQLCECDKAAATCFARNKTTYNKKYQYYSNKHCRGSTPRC
Assay: Inhibition of sPLA2-IIA (unknown origin)-integrin alphaVbeta3 interaction in human K562 cells pretreated for 30 mins to immobilized sPLA2 before adding cells by phosphatase assay
Method in brief: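 Wells coated with sPLA2-IIA and blocked with BSA were preincubated with compound (10 to 500 μM) for 30 min. Integrin αvβ3-transfected K562 erythroleukemia cells were then added for 1 h at 37 °C, and bound cells were quantified by phosphatase assay. IC50 and maximum inhibition were derived from dose-response experiments.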

- IC50: 241 µM
Compound: Cc1nc(NC(=O)c2ccccc2)sc1-c1cc(C(=O)NCC(=O)O)[nH]n1
